Test results: ChEMBL document CHEMBL4396895, “Identification and Optimization of Novel Cathepsin C Inhibitors Derived from EGFR Inhibitors” (J Med Chem, 2019)
Activity calls are given as the source filed them. The calls are words filed in the database; no cut-off is given here.

Assays:
Dipeptidyl peptidase 1 [1] = target: T1, Dipeptidyl peptidase 1 (Homo sapiens, UniProt P53634); test: Inhibition of cathepsin C (unknown origin)
In short: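 Enzyme preincubated with compound 3 h at RT. Gly-Phe-AFC added (100 μM final) and product fluorescence read after 60 min. IC50 from sigmoidal nonlinear regression, mean of at least two experiments.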

Dipeptidyl peptidase 1 [2] = target: T1, Dipeptidyl peptidase 1; test: Inhibition of CatL-activated recombinant human C-terminal His10-tagged cathepsin C (25 to 463 residues) expressed in mouse myeloma cells using Gly-Phe-AFC as substrate preincubated for 3 hrs followed by substrate addition and measured after 60 mins; type: cell-free
In short: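 Activated rhCatC was diluted to 4.4 nM in 25 mM MES, 50 mM NaCl, 5 mM DTT, 0.01% Triton X-100, pH 6.0. It was preincubated with compound (added in 10% DMSO) for 3 h at RT. Gly-Phe-AFC was then added to 100 μM final and read as fluorescence after 60 min. IC50 came from a sigmoidal nonlinear fit; values are means of at least two experiments.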

[3] = Intrinsic clearance in human liver microsomes assessed per mg protein measured after 60 mins in presence of NADPH by LC-MS/MS analysis; type: ADME, Microsome; conditions: read-out: CLH
Dipeptidyl peptidase 1 [4] = target: T1, Dipeptidyl peptidase 1; test: Inhibition of cathepsin C in human U937 cells using H-Gly-Phe-AFC as substrate preincubated for 4 hrs followed by substrate addition and measured after 60 mins; type: cell-based
In short: (§1)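 THP1 or U937 cells, grown in RPMI 1640 with 10% FBS, were seeded at 1.0 × 10^6/mL. They were preincubated with threefold serial dilutions of compound for 4 h at 37 °C. H-Gly-Phe-AFC was then added from a 100 μM solution and fluorescence was read after 60 min at 37 °C. Values are means of at least two experiments.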

[5] = Intrinsic clearance in mouse liver microsomes assessed per mg protein measured after 60 mins in presence of NADPH by LC-MS/MS analysis; type: ADME, Microsome; conditions: read-out: CLH
Dipeptidyl peptidase 1 [6] = target: T1, Dipeptidyl peptidase 1; test: Inhibition of cathepsin C in human THP1 cells using H-Gly-Phe-AFC as substrate preincubated for 4 hrs followed by substrate addition and measured after 60 mins; type: cell-based; in short: as §1
[7] = Intrinsic clearance in rat liver microsomes assessed per mg protein measured after 60 mins in presence of NADPH by LC-MS/MS analysis; type: ADME, Microsome; conditions: read-out: CLH
[8] = target: Epidermal growth factor receptor (Homo sapiens, UniProt P00533); test: Inhibition of EGFR (unknown origin) up to 10 uM using biotin-labelled peptide as substrate preincubated for 2 hrs followed by substrate addition and measured after 30 mins by HTRF FRET assay
In short: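 EGFR WT was used at 0.1 nM final in 50 mM HEPES pH 7.0, 0.02% NaN3, 0.01% BSA, 0.1 mM orthovanadate, 10 mM MgCl2, 2.5 mM DTT, 6.25 nM SEB. It was preincubated with compound for 2 h. Biotin-peptide (1.4 μM) and ATP (20 μM) were then added for 30 min at RT. Read-out was HTRF/TR-FRET (Ex 320, Em 615/665 nm) with a sigmoidal curve fit.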

Cathepsin S = Cathepsin S (Homo sapiens, UniProt P25774); test: Inhibition of recombinant human C-terminal polyhistidine-tagged cathepsin S (Met1 to Ile331 residues) expressed in HEK293 cells using MCA-Arg-Pro-Lys-Pro-Val-Glu-NVAL-Trp-Arg-Lys(DNP)-NH2 as substrate preincubated for 30 mins followed by substrate addition and measured after 30 mins
In short: (§2)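 Recombinant human cathepsin was preincubated with compound for 30 min at RT, then reacted with substrate for 30 min. CatB and CatL were read with Z-Leu-Arg-AMC (Ex 380/Em 460 nm). CatS was read with MCA-Arg-Pro-Lys-Pro-Val-Glu-Nva-Trp-Arg-Lys(DNP)-NH2 (Ex 320/Em 405 nm). E-64 served as inhibitor control.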

Cytochrome P450 2C19 = Cytochrome P450 2C19 (Homo sapiens, UniProt P33261); test: Inhibition of CYP2C19 (unknown origin); type: ADME
In short: (§3)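 Tested against recombinant human cytochrome P450 isoforms 1A2, 2D6, 3A4, 2C9 and 2C19.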

Cytochrome P450 2D6 = Cytochrome P450 2D6 (Homo sapiens, UniProt P10635); test: Inhibition of CYP2D6 (unknown origin); type: ADME; in short: as §3
Cytochrome P450 2C9 = Cytochrome P450 2C9 (Homo sapiens, UniProt P11712); test: Inhibition of CYP2C9 (unknown origin); type: ADME; in short: as §3
Cathepsin B = Cathepsin B (Homo sapiens, UniProt P07858); test: Inhibition of recombinant human C-terminal polyhistidine-tagged cathepsin B (Arg18 to Ile339 residues) expressed in HEK293 cells using Z-Leu-Arg-AMC as substrate preincubated for 30 mins followed by substrate addition and measured after 30 mins; in short: as §2
Cytochrome P450 3A4 = Cytochrome P450 3A4 (Homo sapiens, UniProt P08684); test: Inhibition of CYP3A4 (unknown origin); type: ADME; in short: as §3
Cytochrome P450 1A2 = target: T2, Cytochrome P450 1A2 (Homo sapiens, UniProt P05177); test: Inhibition of CYP1A2 (unknown origin); type: ADME; in short: as §3
T2 sequence (P05177 whole entry): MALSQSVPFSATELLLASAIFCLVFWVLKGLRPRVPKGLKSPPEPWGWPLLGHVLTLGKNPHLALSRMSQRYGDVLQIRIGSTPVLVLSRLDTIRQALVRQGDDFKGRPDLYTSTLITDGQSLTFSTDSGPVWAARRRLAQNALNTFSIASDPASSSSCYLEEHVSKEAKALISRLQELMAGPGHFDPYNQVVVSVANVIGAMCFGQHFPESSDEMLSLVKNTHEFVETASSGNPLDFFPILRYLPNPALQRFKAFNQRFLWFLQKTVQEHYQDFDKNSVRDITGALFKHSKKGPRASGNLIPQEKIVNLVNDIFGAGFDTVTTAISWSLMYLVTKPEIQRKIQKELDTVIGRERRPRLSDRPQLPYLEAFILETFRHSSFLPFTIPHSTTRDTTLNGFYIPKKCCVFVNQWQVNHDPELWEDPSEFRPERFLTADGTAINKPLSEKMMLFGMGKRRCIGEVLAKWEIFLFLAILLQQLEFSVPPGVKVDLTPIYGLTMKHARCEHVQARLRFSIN

Procathepsin L = Procathepsin L (Homo sapiens, UniProt P07711); test: Inhibition of recombinant human C-terminal His6-tagged cathepsin L (Glu113 to Val333 and Ala114 to Val333 residues) expressed in mouse myeloma cells using Z-Leu-Arg-AMC as substrate preincubated for 30 mins followed by substrate addition and measured after 30 mins; in short: as §2

| Structure (SMILES) | IC50 (Dipeptidyl peptidase 1 [2]) | microsomal CLint [3] | IC50 (Dipeptidyl peptidase 1 [4]) | IC50 (Dipeptidyl peptidase 1 [6]) | microsomal CLint [7] | also measured |
| --- | --- | --- | --- | --- | --- | --- |
| CN(C)C/C=C/C(=O)Nc1cc2c(Nc3ccc(F)c(Cl)c3)ncnc2cc1O[C@H]1CCOC1 [AFATINIB] |  |  |  |  |  | IC50 (Dipeptidyl peptidase 1 [1]): > 10000 nM |
| C=CC(=O)Nc1cc(Oc2nc(Nc3ccc(N4CCN(C)CC4)cc3OC)ccc2N2CCN(C)CC2)ccc1C | 46.5 nM | 3.7 µL/min/mg | 4.7 nM | 2.8 nM | 2 µL/min/mg | microsomal CLint [5]: 3 µL/min/mg |
| C=CC(=O)Nc1cccc(Oc2nc(Nc3ccc(N4CCN(C)CC4)cc3OC)ccc2N2CCCCCC2)c1 | 271 nM |  |  |  |  |  |
| C=CC(=O)Nc1cc(Oc2nc(Nc3ccc(N4CCN(C)CC4)cc3OC)ccc2N2CCC(O)C2)ccc1C (racemic) | 32.3 nM |  | 49.4 nM | 28.4 nM |  |  |
| C=CC(=O)Nc1cc(Oc2nc(Nc3ccc(N4CCN(C(C)=O)CC4)cc3OC)ccc2N2CCCCC2)ccc1C | 135 nM |  |  |  |  |  |
| C=CC(=O)Nc1cc(Oc2nc(Nc3ccc(N4CCN(C)CC4)cc3OC)ccc2N2CCCC2)ccc1OC | 140 nM |  | 70 nM | 21.3 nM |  |  |
| C=CC(=O)Nc1cc(Oc2nc(Nc3ccc(N4CCN(C)CC4)cc3OC)ccc2-c2ccccc2)ccc1C | 154 nM |  |  |  |  | inhibition [8]: inactive |
| C=CC(=O)Nc1cccc(Oc2nc(Nc3ccc(N4CCN(C)CC4)cc3)ccc2Cl)c1 | 483 nM |  |  |  |  |  |
| C=CC(=O)Nc1cc(Oc2nc(Nc3ccc(N4CCN(C)CC4)cc3OC)ccc2N2CCCC2)ccc1C(F)(F)F | 4 nM | 3.9 µL/min/mg | 11.5 nM | 6.7 nM | 11 µL/min/mg | inhibition [8]: inactive; microsomal CLint [5]: 866 µL/min/mg |
| C=CC(=O)Nc1cccc(Oc2nc(Nc3ccc(N4CCN(CC5CCCC5)CC4)cc3)ccc2Cl)c1 | > 10000 nM |  |  |  |  |  |
| C=CC(=O)Nc1cc(Oc2nc(Nc3ccc(N4CCN(C)CC4)cc3OC)ccc2N2CCCC(O)C2)ccc1C (racemic) | 34.1 nM | 4.9 µL/min/mg | 7.4 nM | 4.9 nM | 9 µL/min/mg | inhibition [8]: inactive; microsomal CLint [5]: 6 µL/min/mg |
| C=CC(=O)Nc1cc(Oc2nc(Nc3ccc(N4CCN(C)CC4)nc3OC)ccc2N2CCCCC2)ccc1C | 28.6 nM | 6 µL/min/mg | 10 nM | 6.5 nM | 13 µL/min/mg | microsomal CLint [5]: 22 µL/min/mg |
| C=CC(=O)Nc1cccc(Oc2nc(Nc3ccc(N4CCN(C)CC4)cc3OC)ccc2N(C)C)c1 | 1520 nM |  |  |  |  |  |
| C=CC(=O)Nc1cc(Oc2nc(Nc3ccc(N4CCN(C)CC4)cc3OC)ccc2N2CCCC2)ccc1C | 44 nM | 4.3 µL/min/mg | 40.8 nM | 12.3 nM | 23.1 µL/min/mg | IC50 (Cathepsin S): > 10000 nM; IC50 (Cytochrome P450 2C19): 9910 nM; IC50 (Cytochrome P450 2D6): > 10000 nM; IC50 (Cytochrome P450 2C9): > 10000 nM; IC50 (Cathepsin B): 3000 to 10000 nM; IC50 (Cytochrome P450 3A4): > 10000 nM; inhibition [8]: inactive; IC50 (Cytochrome P450 1A2): 8750 nM; IC50 (Procathepsin L): 3000 to 10000 nM; microsomal CLint [5]: 26.7 µL/min/mg |
| C=CC(=O)Nc1cccc(Oc2nc(Nc3ccc(N4CCOCC4)cc3)ccc2Cl)c1 | > 10000 nM |  |  |  |  |  |
| C=CC(=O)Nc1cc(Nc2nccc(-c3cn(C)c4ccccc34)n2)c(OC)cc1N(C)CCN(C)C [OSIMERTINIB] |  |  |  |  |  | IC50 (Dipeptidyl peptidase 1 [1]): 32900 nM |
| C=CC(=O)Nc1cc(Oc2nc(Nc3ccc(N4CCN(C)CC4)cc3)ccc2N2CCCCC2)ccc1C | 17.6 nM | 2.9 µL/min/mg | 5.8 nM | 2.7 nM | 15 µL/min/mg | inhibition [8]: inactive |
